Published values of several laboratories.
Organism: Staphylococcus aureus
Effect on: microbial growth

SMILES | test | system | conditions | MIC
Cn1c(Nc2ccc(C(F)(F)F)cc2)nc2cc(Oc3ccnc(-c4ncc(C(F)(F)F)[nH]4)c3)ccc21 | – | NCTC8325 | – | 30 µM
O=C1NC(=O)C(Cc2ccc(O)cc2)S1 (stereo not shown) | – | – | – | > 128 µg/mL
O=C(O)CN1C(=O)/C(=C/c2ccc(-c3ccc(N(c4ccccc4)c4ccccc4)cc3)c3ccccc23)SC1=S | broth dilution | ATCC43300 | – | 1000 µg/mL
N#CCNC(=O)c1ccc(-c2ccnc(Nc3ccc(N4CCOCC4)cc3)n2)cc1 | – | NCTC8325 | – | > 30 µM
O=C1NN=C(N=Cc2ccc(O)c(O)c2)C1=NNn1c(-c2ccccc2)nc2ccccc2c1=O | broth dilution | – | 24 h | 107 µM
O=C(Nc1ncc([N+](=O)[O-])s1)C1CCCCC1 | broth dilution | MRSA | – | 125 µM
Fc1ccc(-c2nc3ccccc3[nH]2)cc1 | broth dilution | ATCC29213 MSSA | – | 256 µg/mL
C/C(=C\c1ccc(C#N)cc1)C(=O)Nc1ccc(C(=O)N[C@@H](CC(N)=O)C(=O)Nc2ccc(C(=O)Nc3ccc(C(=O)Nc4ccc(C(=O)O)cc4)c(O)c3OC(C)C)cc2)cc1 | – | ATCC29213 | – | 0.06 µg/mL
CC(C)CC(=O)Nc1n[nH]c2c1CN(C(=O)C1CCN(C)CC1)C2(C)C | – | NCTC8325 | – | > 30 µM
COc1c(C)c(OC(C)=O)c(C)c(O)c1C(=O)/C=C/c1ccccc1 | broth dilution | ATCC25923 | – | 2500 µg/mL
O=C1NC(=S)S/C1=C\c1ccc(-c2ccc(N(c3ccccc3)c3ccccc3)cc2)c2ccccc12 | broth dilution | ATCC6538 | – | 500 µg/mL
CN(C)c1ccc(-c2nc3ncc(Cl)c(N4CCN(CC(=O)Nc5nccs5)CC4)c3[nH]2)cc1 | – | NCTC8325 | – | > 30 µM
CSc1ccc(-c2nc3ccc(C)cc3n2Cc2ccccc2)cc1 | broth dilution | ATCC29213 MSSA | – | 128 µg/mL
CN[C@H](CC(C)C)C(=O)N[C@H]1C(=O)N[C@@H](CC(N)=O)C(=O)N[C@H]2C(=O)N[C@H]3C(=O)N[C@H](C(=O)N[C@H](C(=O)O)c4cc(O)cc(O)c4-c4cc3ccc4O)[C@H](O)c3ccc(c(Cl)c3)Oc3cc2cc(c3O[C@@H]2O[C@H](CO)[C@@H](O)[C@H](O)[C@H]2O[C@H]2C[C@](C)(N)[C@H](O)[C@H](C)O2)Oc2ccc(cc2Cl)[C@H]1O | broth dilution | MRSA | – | 0.5 µg/mL
O=C(Nc1ccccc1F)c1ccccc1O | broth dilution | ATCC29213 | – | 32 µg/mL
O=C(O)c1cn(C2CC2)c2cc(N3CCNCC3)c(F)cc2c1=O | – | – | – | 1.6 µg/mL
CN(C[C@@H]1COCCO1)S(=O)(=O)Nc1ccc2ccc3ncc(-c4cnn(C)c4)cc3c(=O)c2c1 | – | NCTC8325 | – | 30 µM
Cc1ccc(C)n1-c1ccc(-c2nnc(-c3ccc(O)cc3)[nH]2)cc1 | broth dilution | ATCC11632 | 18 h | 8 µg/mL
C=CCn1c(-c2ccc(Cl)cc2)nc2ccc(C)cc21 | broth dilution | ATCC29213 MSSA | – | 32 µg/mL
Cc1cccc(Cl)c1NC(=O)Nc1ccc2c(c1)OC(F)(F)O2 | – | NCTC8325 | – | > 100 µM
CN[C@H](CC(C)C)C(=O)N[C@H]1C(=O)N[C@@H](CC(N)=O)C(=O)N[C@H]2C(=O)N[C@H]3C(=O)N[C@H](C(=O)N[C@H](C(=O)O)c4cc(O)cc(O)c4-c4cc3ccc4O)[C@H](O)c3ccc(c(Cl)c3)Oc3cc2cc(c3O[C@@H]2O[C@H](CO)[C@@H](O)[C@H](O)[C@H]2O[C@H]2C[C@](C)(N)[C@H](O)[C@H](C)O2)Oc2ccc(cc2Cl)[C@H]1O | – | 10 | – | 2.2 µg/mL
CC(C)Oc1c(NC(=O)c2ccc(NC(=O)[C@H](CC(N)=O)NC(=O)c3ccc(NC(=O)c4ccc(C#N)s4)cc3)cc2)ccc(C(=O)Nc2ccc(C(=O)O)cc2)c1O | – | ATCC29213 | – | 0.25 µg/mL
